Compounds with a hit are over-represented: about 2.8% of the library has one in this group of screens.
NPY-Y1 antag – blocks the human neuropeptide Y Y1 receptor; P25929; HEK293-CNG Y1 cells, membrane potential fluorescence; NPY at EC95, then isoproterenol; inhibition, % at 3.6 µM; actives 1% (n = 200,000); AID 1040;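 active = inhibition above the campaign mean inhibition of all tested compounds plus 3 SD, cut at about 20% in these data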;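 note: 0% = DMSO wells given NPY plus isoproterenol and 100% = isoproterenol alone without NPY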
Target sequence (P25929 whole entry, looked up): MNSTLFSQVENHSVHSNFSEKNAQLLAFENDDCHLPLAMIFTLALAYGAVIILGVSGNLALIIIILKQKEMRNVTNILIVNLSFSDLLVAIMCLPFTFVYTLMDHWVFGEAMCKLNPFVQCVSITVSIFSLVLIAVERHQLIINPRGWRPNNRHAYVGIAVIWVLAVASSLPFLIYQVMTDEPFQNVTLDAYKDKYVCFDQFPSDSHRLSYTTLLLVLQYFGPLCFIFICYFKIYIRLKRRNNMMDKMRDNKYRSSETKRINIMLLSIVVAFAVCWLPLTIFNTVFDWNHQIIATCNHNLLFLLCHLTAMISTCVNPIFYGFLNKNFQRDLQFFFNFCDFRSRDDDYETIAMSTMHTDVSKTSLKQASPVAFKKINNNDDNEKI
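Benchmarks – high control isoproterenol alone, low control NPY with isoproterenol · Material – HEK293 Y1/CNG channel cell line · Times – dye 3 h, compound 60 min room temperature, stimulation 45 min · Probe or stimulus – NPY (25 nM), isoproterenol (1 µM), Ro 20-1724 (25 µM) · Evaluation – % inhibition of NPY effect · Signal – fluorescence, membrane potential probe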
Mdm2 ligase inh – Mdm2 E3 ligase (human) inhibition; cell-based MDM2 ubiquitination luciferase reporter, 2 h; 0 = plate control, 100 = twice control, blank-subtracted; Q00987; actives 0.11% (n = 210,000); signal enhancement, % at 5 µM;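 active = signal enhancement of 30% or more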;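 note: luminescence tracks abundance of the self-degrading MDM2-luciferase fusion protein; higher signal means inhibition of MDM2 E3 ligase activity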
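Timing – 2 h compound exposure at 37 °C · Assay system – mammalian cells stably expressing self-ubiquitinating, self-degrading MDM2 E3–luciferase fusion · Amount – 2000 cells seeded into each well · Measure – % luminescence enhancement versus blank-corrected plate control mean · Measured by – SteadyLite luminescence, 15 min reagent step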
Measles CPE – protection of cells from measles virus; AID 841; actives 1.5% (n = 140,000); Measles virus-infected cells, CPE protection, absorbance; protection (pct of control), % at 4 µM; in the data active = protection mostly above about 24%, no sharp cut-off; inactive = mostly below about 26%
NPY Y2 blocker – antagonists of human neuropeptide Y receptor Y2; actives 0.99% (n = 140,000); AID 793; inhibition, % at 2.7 µM; P49146; NPY-Y2 expressing cells, antagonist mode; in the data active = inhibition above about 17%;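 note: 0% = vehicle with agonist challenge and 100% = reference antagonist with challenge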
NPY2 pot ag – human NPY-Y2 potentiation or agonism, primary screen. P49146. cells expressing NPY-Y2, potentiator/agonist read-out. activation, % at 3.6 µM. actives 0.45% (n = 220,000); in the data active = activation above about 27%;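 note: cells stimulated with NPY near EC25 plus isoproterenol at EC100; 0% = vehicle plus submaximal agonist and 100% = vehicle plus saturating agonist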
NPY1 pot ag – potentiators or agonists of human neuropeptide Y receptor Y1; activation, % at 3.6 µM; AID 1304; P25929; NPY-Y1 expressing cells, potentiator/agonist activation; actives 0.37% (n = 220,000); in the data active = activation above about 33%, passing the limit was not always enough;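 note: cells stimulated with NPY at EC10 then isoproterenol at EC100; 0% = low agonist plus stimulus and 100% = saturating agonist plus stimulus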
NPY-Y1 antag ct – counter-screen for NPY-Y2 antagonists: human NPY-Y1 antagonism; actives 19% (n = 710); cell-based NPY-Y1 antagonism counterscreen; inhibition, % at 3.6 µM; AID 1256; shares compounds with NPY Y2 blocker;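 note: cells challenged with NPY then isoproterenol with cAMP sensed through a CNG channel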
NPY2 antag conf – confirmation of human neuropeptide Y receptor Y2 antagonists; shares compounds with NPY Y2 blocker; HEK293 NPY-Y2 CNG channel, membrane potential fluorescence; inhibition, % at 2.8 µM; actives 32% (n = 710); AID 1257;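 active = mean inhibition of triplicate wells above the hit cutoff set in the primary screen, cut at about 17% in these data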;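 note: 0% = DMSO with NPY challenge and 100% = BIIE0246 high control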
NPY-Y1 ant conf – confirmation of human neuropeptide Y receptor Y1 antagonists; actives 21% (n = 1,200); HEK293-CNG NPY-Y1, membrane potential fluorescence, cAMP; NPY challenge against isoproterenol-raised cAMP; shares compounds with NPY-Y1 antag; inhibition, % at 3.6 µM;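 note: 0% = vehicle with agonist plus stimulus and 100% = stimulus alone without agonist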
NPY2 antag ctr – counter-screen for NPY-Y1 antagonists: human NPY-Y2 antagonism. shares compounds with NPY-Y1 antag. HEK293 NPY-Y2 CNG membrane potential fluorescence; cells given NPY, then isoproterenol. inhibition, % at 3.6 µM. actives 28% (n = 1,200). AID 1255; in the data active = inhibition above about 17%;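 note: 0% = DMSO with agonist challenge and 100% = reference antagonist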
Active calls of the source: *; . = not tested or not shown. Cut-off read from the data, not from the text of the source, unless noted: active = inhibition above about 20%; inactive = the rest.

SMILES	NPY-Y1 antag	Mdm2 ligase inh	Measles CPE	NPY Y2 blocker	NPY2 pot ag	NPY1 pot ag	NPY-Y1 ant conf	NPY2 antag ctr	others
CC1CCN(C(=O)CSc2nc3ccccc3c(=O)n2Cc2ccc3c(c2)OCO3)CC1	21*	-9	3	12	-20	-43	4	6
CCCS(=O)(=O)c1c(S(=O)(=O)CCC)c2c3ccccc3ccn2c1C(N)=O	-8	-33	8	1	11	0	.	.
CN(C)C(=O)NC(O)C(Cl)Cl (stereo unspecified)	2	-8	13	3	-6	-19	.	.
Cc1cccc(NC(=O)c2cc(-c3ccccn3)nc3ccccc23)c1C	39*	-8	.	.	-59	-122	25*	23*
Cc1cc(C)n(-c2cc(N3CCN(C(=O)c4ccc(C(C)(C)C)cc4)CC3)ccc2[N+](=O)[O-])n1	3	-1	9	0	2	0	.	.
CC(=O)c1sc(-c2ccccc2)cc1N	.	0	.	.	11	18	.	.
Cc1ccc(NC(=O)c2cn(-c3cccc(C)n3)cn2)cc1	1	-5	4	0	11	-9	.	.
Cc1ccc2c(c1)-c1c(ssc1=S)C(C)(C)N2C(=O)CSc1nncn1C	-2	1	14	2	18	10	.	.
N#Cc1c(NC(=O)CCn2cnc3ccccc3c2=O)oc(-c2ccccc2)c1-c1ccccc1	20	-6	16	20*	6	-17	.	.	NPY-Y1 antag ct=23*;NPY2 antag conf=11
O=C(NCc1ccco1)C(c1ccccc1)N(C(=O)Cc1cccs1)c1ccccc1F (stereo unspecified)	22*	-8	16	13	-1	7	2	3
CCOc1ccc(C(C(=O)NC2CCCC2)N(Cc2ccccc2)C(=O)c2nsc(Cl)c2Cl)cc1 (stereo unspecified)	18	-14	21	25*	-16	-25	.	.	NPY-Y1 antag ct=21*;NPY2 antag conf=14
COCCCn1c(SCc2nnc(-c3ccc(OC)c(OC)c3)o2)nc2ccccc2c1=O	14	1	13	16	-6	-24	.	.
Cc1ccc(C2CCN(C(=S)Nc3cccc(C)c3)C2)cc1 (stereo unspecified)	9	2	.	.	-13	-10	.	.
CCCCc1ccc(C2C(C#N)=C(N)SC(N)=C2C#N)s1	-5	-1	2	-1	4	23	.	.
CC(=O)c1cc(CC=C(C)C)c(O)cc1O	-3	-13	12	1	-8	6	.	.
COc1cccc(-c2nc(-c3ccc(NC(=O)Cc4ccccc4OC)cc3)no2)c1	5	-6	5	23*	-19	-53	.	.	NPY-Y1 antag ct=5;NPY2 antag conf=115*
Cc1cccn2c(CN3CCCC(c4ccccc4)C3)c(C(=O)N3CCOCC3)nc12 (stereo unspecified)	7	-5	.	.	1	1	.	.
CCCOC(=O)C(C)n1c(-c2ccccc2)nc2ccccc2c1=O (stereo unspecified)	33*	-5	2	14	-66	-58	13	11
Cc1ccc(C)c(N2CCN(c3ccncc3N)CC2)c1	.	-13	.	.	-6	-14	.	.
COc1ccccc1/C=C/C=N/NC(=O)c1cccs1	.	-7	.	.	0	3	.	.
C/C(Cn1nnc([N+](=O)[O-])n1)=N\NC(=O)c1ccc(O)cc1O	-1	-9	8	25*	-1	-3	.	.	NPY-Y1 antag ct=-2;NPY2 antag conf=0
CCCCc1nnc(NC(=O)C(C)Sc2nc(C)cc(=O)[nH]2)s1 (stereo unspecified)	1	2	9	20*	-5	-12	.	.	NPY-Y1 antag ct=-1;NPY2 antag conf=1
CC(C)(C)NC(=O)Nc1ccc2nccnc2c1	5	-4	20	-1	-5	23	.	.
N=C1/C(=C/c2cccn2Cc2ccc(Cl)cc2)C(=O)N=C2SC=CN12	-9	.	15	7	-5	-3	.	.
Cc1ccc(-c2noc(CCCN3C(=O)c4ccccc4C3=O)n2)cc1	10	-10	12	11	4	0	.	.
SMILES	NPY-Y1 antag	Mdm2 ligase inh	Measles CPE	NPY Y2 blocker	NPY2 pot ag	NPY1 pot ag	NPY-Y1 ant conf	NPY2 antag ctr	others
CCOC(=O)C1(Cc2ccccc2)CCN(Cc2cccn2-c2nccs2)CC1	29*	-13	.	.	-10	-33	12	22*
COc1ccc(CONS(=O)(=O)c2ccc(NC(C)=O)cc2)cc1Cl	-3	1	14	1	10	33	.	.
O=C(NCCc1ccccc1)c1cc(S(=O)(=O)N2CCOCC2)ccc1F	1	-15	18	0	-9	-10	.	.
CCCCCCCCCC[n+]1cccc2c3ccccc3ccc21	50*	-60	.	.	-6	-11	48*	37*
Cc1ccc(S(=O)(=O)N(CC(=O)NCCC2=CCCCC2)Cc2ccccc2)cc1	21*	-17	17	10	-12	-10	-1	4
Cc1c(C)n(Cc2ccccc2)c2ccc(C(=O)OCCCN(C)C)cc12	22*	-7	.	.	-14	-5	29*	37*
CCOc1ccc(-n2cc(C(=O)Nc3cccc(C)n3)c3cc(OC)c(OC)cc3c2=O)cc1	1	.	.	3	6	8	.	.
O=C(CN1CCCc2ccccc21)NCCc1ccc(F)cc1	3	3	.	.	-4	8	.	.
O=C(C1c2ccccc2C(=O)N2CCc3ccccc3C12)N1CCN(Cc2ccccc2)CC1 (stereo unspecified)	22*	-13	7	10	-1	6	6	3
Cc1ccc(CCNC(=O)CN(C)S(=O)(=O)c2ccc3c(c2)n(C)c(=O)c(=O)n3C)cc1	.	-8	.	.	-11	-15	.	.
N=c1n(Cc2ccccc2Cl)c2ccccc2n1CC(O)c1ccco1 (stereo unspecified)	28*	-5	.	.	-7	6	15	25*
Cc1ccc(-c2nc3ncccc3o2)cc1NC(=O)COc1ccccc1	3	-5	5	21*	2	-23	.	.	NPY-Y1 antag ct=8;NPY2 antag conf=5
CC(Sc1nnnn1-c1ccc(Cl)cc1)C(=O)NCC(=O)Nc1ccc(F)c(F)c1F (stereo unspecified)	1	-6	17	2	9	1	.	.
O=C(Nc1cccc(C(F)(F)F)c1)/C(=C/c1ccco1)NC(=O)c1cccs1	90*	-11	27	1	-5	9	-1	-2
CCOC(=O)C1CCN(C(=O)CCS(=O)(=O)c2ccc3c(c2)CC(C)N3C(=O)CC)CC1 (stereo unspecified)	37*	-4	.	.	12	-6	3	3
Brc1ccc(-c2csc(/N=C/N3CCCC3)n2)cc1	32*	-19	.	.	-27	-11	31*	13

From PubChem BioAssay
